Here are results for five compounds from ChEMBL document CHEMBL4130344, “Substituted arylsulphonamides as inhibitors of perforin-mediated lysis” (Eur J Med Chem, 2017).

The nature of this data set: Metabolic stability in human liver microsomes assessed as parent compound remaining at 3 uM after 30 mins by LC-MS/MS method. The note with it: read-out: Stability. The class given is ADME, microsome. In a few lines:
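Compounds were tested as sodium salts. The read-out was the percentage of parent compound remaining after 30 min exposure to human microsomes.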

On to `CN1Cc2cc(-c3ccc(-c4cncc(NS(=O)(=O)c5c(F)cc(F)cc5F)c4)s3)ccc2C1=O`, for which the remaining at 0.5 h, 3 µM came to 63%.
The same measure for `CN1Cc2cc(-c3ccc(-c4cncc(NS(=O)(=O)c5cccc(C(F)(F)F)c5)c4)s3)ccc2C1=O`: 57%; for `CN1Cc2cc(-c3ccc(-c4cncc(NS(=O)(=O)c5ccccc5C(F)(F)F)c4)s3)ccc2C1=O`: 14%.
Consider `CN1Cc2cc(-c3ccc(-c4cncc(NS(=O)(=O)c5ccc([N+](=O)[O-])cc5)c4)s3)ccc2C1=O`, for which the remaining at 0.5 h, 3 µM turned out to be 39%.
The same measure for `CN1Cc2cc(-c3ccc(-c4cncc(NS(=O)(=O)c5ccc(C#N)cc5)c4)s3)ccc2C1=O`: 52%.
